This is a sample that favours compounds with a hit; in the whole collection about 3% have one here.
Apaf-1 inh: inhibitors of human Apaf-1 apoptosome, primary screen, biochemical, DEVD-Rh110 fluorescence, uHTS; inhibition, % at 20 µM; actives 0.71% (n = 330,000); reconstituted apoptosome caspase-3 activity; AID 489030, 2010; active = inhibition of at least 40% at 20 µM
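Medium: Hepes buffer, pH 7.5 / System: biochemical Apaf-1 apoptosome reconstitution / Measured by: Rh110 fluorescence, excitation 480 nm, emission 540 nm / Times: compound with Apaf-1, dATP, procaspase-3 30 min, then 50 min reaction, room temperature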
UBC13 polyUb: UBC13 polyubiquitin chain formation inhibitors, primary screen, biochemical, TR-FRET, uHTS | AID 485273, 2010 | inhibition, % at 20 µM | actives 0.47% (n = 330,000) | Ubiquitin-conjugating enzyme E2 N (Homo sapiens), P61088; in the data active = inhibition above about 45%, passing the limit was not always enough
SENP8 block-1: human SENP8 protease inhibitors, primary screen, biochemical, fluorescence, Nedd8 protein substrate, uHTS. actives 0.64% (n = 360,000). recombinant SENP8. inhibition, % at 20 µM. Sentrin-specific protease 8 (Homo sapiens), Q96LD8; in the data active = inhibition mostly above about 40%, no sharp cut-off; inactive = mostly below about 27%
SENP7 inh: SENP7 protease inhibitors, primary screen, biochemical, luminescence, uHTS; inhibition, % at 5 µM; recombinant SENP7, Z-RLRGG-aminoluciferin luminescence, 40 min; Sentrin-specific protease 7 (Homo sapiens), Q9BQF6; actives 1.5% (n = 330,000);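 active = inhibition above about 50% at the single test dose, limit read from the data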
Target sequence (Q9BQF6 706-1050 limits assumed): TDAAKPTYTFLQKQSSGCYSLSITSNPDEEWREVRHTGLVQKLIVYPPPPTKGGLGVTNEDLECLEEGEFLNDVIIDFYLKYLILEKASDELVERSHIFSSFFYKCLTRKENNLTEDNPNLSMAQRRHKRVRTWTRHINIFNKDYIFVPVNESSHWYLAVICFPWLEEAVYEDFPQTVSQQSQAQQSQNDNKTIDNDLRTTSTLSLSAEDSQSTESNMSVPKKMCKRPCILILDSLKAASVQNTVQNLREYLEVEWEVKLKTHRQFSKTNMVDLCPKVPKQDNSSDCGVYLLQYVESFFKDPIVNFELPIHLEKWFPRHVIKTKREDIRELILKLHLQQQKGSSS
SENP8 block-2: SENP8 protease inhibitors, primary screen, biochemical, luminescence | Sentrin-specific protease 8 (Homo sapiens), Q96LD8 | purified SENP8, Z-RLRGG-aminoluciferin cleavage | inhibition, % at 10 µM | actives 1.2% (n = 330,000); in the data active = inhibition above about 50%
SENP6 inh: SENP6 protease inhibitors, primary screen, biochemical, luminescence, uHTS | Sentrin-specific protease 6 (Homo sapiens), Q9GZR1 | Recombinant SENP6 catalytic domain, aminoluciferin luminescence | inhibition, % at 10 µM | actives 1.8% (n = 330,000) | AID 2599, 2010;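 active = inhibition above about 50% at the single tested dose, limit read from the data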
SENP8 confirm: SENP8 protease inhibitors, retest, confirmation, biochemical, luminescence, single concentration; inhibition, % at 12.5 µM; Recombinant SENP8, Z-RLRGG-aminoluciferin luminescence, 60 min; shares compounds with SENP7 inh; actives 40% (n = 6,200);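 active = mean inhibition across replicates above about 50%, limit read from the data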
SENP6 conf: SENP6 protease inhibitors, confirmation, biochemical, luminescence, single concentration. shares compounds with SENP7 inh. recombinant SENP6, Z-RLRGG-aminoluciferin luminescence. inhibition, % at 12.5 µM. actives 58% (n = 6,200). AID 488915, 2010
SENP7 conf: SENP7 protease inhibitors, retest, confirmation, biochemical, luminescence, single concentration | actives 69% (n = 6,200) | recombinant SENP7, Z-RLRGG-aminoluciferin luminescence, 40 min | inhibition, % at 12.5 µM | shares compounds with SENP7 inh
Casp3 SENP sel: caspase-3 protease inhibitors, confirmation, selectivity assay for SENP inhibitor project, biochemical, single concentration; actives 60% (n = 6,200); purified caspase-3, Z-DEVD-aminoluciferin luminescence, 60 min; inhibition, % at 12.5 µM; shares compounds with SENP7 inh;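 active = mean inhibition above about 50%, limit read from the data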
Target sequence (P42574 28-227 limits assumed): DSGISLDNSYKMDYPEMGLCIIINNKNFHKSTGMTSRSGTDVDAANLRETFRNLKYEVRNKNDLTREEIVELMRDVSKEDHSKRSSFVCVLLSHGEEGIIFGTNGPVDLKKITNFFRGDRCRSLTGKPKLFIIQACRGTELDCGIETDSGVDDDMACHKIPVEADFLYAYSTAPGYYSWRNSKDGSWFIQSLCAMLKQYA
Luc interf: luminescence interference (SENP counter-screen); actives 39% (n = 6,200); Pre-incubated SENP8/Z-RLRGG-aminoluciferin, luciferase luminescence interference; inhibition, % at 12.5 µM; shares compounds with SENP7 inh;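 active = mean inhibition above about 50% when retested at one dose, limit read from the data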
Large screens that a line does not name were inactive (follow-up assays come after a bar, where shown).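 Rule for the calls, unless noted: active = mean inhibition above about 50% in the one-dose retest (limit read from the data); inactive = the rest.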

CC(=O)N1CC2(CC(c3ccccc3C(F)(F)F)=NO2)CN1c1ccc(Cl)cc1 (stereo not given)	none (no result: Apaf-1 inh, UBC13 polyUb, SENP7 inh, SENP8 block-2, SENP6 inh)
CCCn1c(SC(C)C(=O)NC2CCCC(C)C2C)n[nH]c1=O (stereo not given)	none (no result: Apaf-1 inh, UBC13 polyUb, SENP7 inh, SENP8 block-2, SENP6 inh)
Fc1ccc(Nc2ccc3ccccc3n2)c(F)c1	SENP7 inh 99, SENP8 block-2 95, SENP6 inh 95 | SENP8 confirm 98 | SENP6 conf 99 | SENP7 conf 103 | Casp3 SENP sel 95 | Luc interf 93
CSc1nc(/C=C2\C=Nc3ccccc32)c(O)n1C	SENP7 inh 52, SENP8 block-2 54, SENP6 inh 73 | SENP8 confirm 76 | SENP6 conf 74 | SENP7 conf 89 | Casp3 SENP sel 71 | Luc interf 65
Cc1cccn2cc(-c3ccc(F)cc3)cc12	none
O=C(Nc1nc2ccc(S(=O)(=O)N3CCCC3)cc2s1)c1cccs1	none
CN(C)S(=O)(=O)c1cccc(NC(=S)Nc2cccc3cnccc23)c1	none (no result: Apaf-1 inh, UBC13 polyUb, SENP7 inh, SENP8 block-2, SENP6 inh)
COc1ccccc1CNC(=O)c1cccc(NC(=O)c2ccccc2)c1	SENP6 inh 93 | SENP8 confirm inactive | SENP6 conf inactive | SENP7 conf inactive | Casp3 SENP sel inactive | Luc interf inactive
Cc1ccc(C)c(NC(=O)c2ccc3ccccc3n2)c1	SENP7 inh 97, SENP8 block-2 91, SENP6 inh 97 | SENP8 confirm 82 | SENP6 conf inactive | SENP7 conf inactive | Casp3 SENP sel 67 | Luc interf inactive
O=C(c1cc(-c2ccccc2)on1)N(Cc1cccnc1)C(c1ccccn1)c1nc2ccccc2[nH]1 (stereo not given)	none (no result: Apaf-1 inh, UBC13 polyUb, SENP7 inh, SENP8 block-2, SENP6 inh)
COc1cccc(C(=O)Nc2ccc3[nH]ncc3c2)c1	none
CCOc1ccc(/C=C2\CCc3ccccc3C2=O)cc1	SENP7 inh 99, SENP8 block-2 95, SENP6 inh 97 | SENP8 confirm inactive | SENP6 conf 88 | SENP7 conf inactive | Casp3 SENP sel inactive | Luc interf inactive
Fc1ccc(-c2nnc(NC3=NCCCCC3)o2)cc1	SENP7 inh 98, SENP8 block-2 89, SENP6 inh 91 | SENP8 confirm inactive | SENP6 conf 95 | SENP7 conf 102 | Casp3 SENP sel 98 | Luc interf 75
CCC(=NCc1ccco1)c1c(C(F)(F)F)[nH]n(-c2nc3ccccc3s2)c1=O	SENP7 inh 95.8, SENP8 block-2 88.5, SENP6 inh 95.6 | SENP8 confirm 72.9 | SENP6 conf 70.4 | SENP7 conf 90.3 | Casp3 SENP sel 89.7 | Luc interf 81.0
Cc1ccc(C)c(NC(=O)c2cc3ccccn3n2)c1	SENP6 inh 56 | SENP8 confirm inactive | SENP6 conf inactive | SENP7 conf 74 | Casp3 SENP sel 72 | Luc interf 60
COc1ccccc1-c1cnc(C(O)c2cc(C)c(OC)c(C)c2)[nH]1 (stereo not given)	none (no result: Apaf-1 inh, UBC13 polyUb, SENP7 inh, SENP8 block-2, SENP6 inh)
O=C(O)c1ccc(-c2noc(-c3cccc(F)c3)n2)cc1	SENP7 inh 95.8, SENP8 block-2 95.1, SENP6 inh 97.2 | SENP8 confirm 98.1 | SENP6 conf 98.6 | SENP7 conf 101.3 | Casp3 SENP sel 97.2 | Luc interf 95.0
COc1ccc(C=C2CCc3ccccc3C2=O)cc1	none (no result: Apaf-1 inh, UBC13 polyUb, SENP7 inh, SENP8 block-2, SENP6 inh)
C#CCOCCOCCOCCNc1nc(N2CCN(C(=O)CCCCCCCCCCNC(=O)[C@H](CCCCN)n3cc(C[C@@H](C)CC)nn3)CC2)nc(N2CCN(C(=O)CCCCCCCCCCNC(=O)[C@H](CCCCN)n3cc(C[C@@H](C)CC)nn3)CC2)n1	none (no result: Apaf-1 inh, UBC13 polyUb, SENP7 inh, SENP8 block-2, SENP6 inh)
CCOC(=O)C1=CCN(S(C)(=O)=O)C1c1ccc(C)cc1 (stereo not given)	none (no result: Apaf-1 inh, UBC13 polyUb, SENP7 inh, SENP8 block-2, SENP6 inh)
COc1ccc(/C=N/NC(=O)c2cccnc2)cc1	none
Oc1ccc(Cl)c(CN2CCN(c3ncc(Cc4ccccc4)cn3)CC2)c1	none (no result: Apaf-1 inh, UBC13 polyUb, SENP7 inh, SENP8 block-2, SENP6 inh)
Cc1nc(NC(=O)c2ccccc2O)sc1C	SENP7 inh 54.0 | SENP8 confirm inactive | SENP6 conf inactive | SENP7 conf inactive | Casp3 SENP sel inactive | Luc interf inactive
COc1cccc(NC(=O)Cc2ccccc2)c1	SENP7 inh 78, SENP8 block-2 67, SENP6 inh 74 | SENP8 confirm 70 | SENP6 conf 65 | SENP7 conf 90 | Casp3 SENP sel 83 | Luc interf 76
CCc1nc2ccc(C(=O)N(C)Cc3ccco3)cn2c1N(CC)C(=O)NCCc1ccccc1	none (no result: Apaf-1 inh, UBC13 polyUb, SENP7 inh, SENP8 block-2, SENP6 inh)
COc1ccc(C(=O)Nc2nc3ccccc3c(=O)[nH]2)cc1	SENP6 inh 54 | SENP8 confirm inactive | SENP6 conf inactive | SENP7 conf 59 | Casp3 SENP sel 72 | Luc interf inactive
Nc1nc2ccccc2n1C(=O)c1ccc(F)cc1	SENP7 inh 94, SENP8 block-2 78, SENP6 inh 93 | SENP8 confirm 60 | SENP6 conf 83 | SENP7 conf 97 | Casp3 SENP sel 92 | Luc interf inactive
COc1cccc(NC(=O)Nc2nnc([C@H]3C[C@H](O)[C@@H](CO)O3)s2)c1	none (no result: Apaf-1 inh, UBC13 polyUb, SENP7 inh, SENP8 block-2, SENP6 inh)
COc1cccc(C(=O)O/N=C(\N)c2ccncc2)c1	SENP7 inh 67.4 | SENP8 confirm inactive | SENP6 conf inactive | SENP7 conf 78.1 | Casp3 SENP sel 82.6 | Luc interf 58.9
C[C@H]1CN([C@@H](C)CO)C(=O)CCCn2nncc2CO[C@H]1CN(C)C(=O)C1CCCCC1	none (no result: Apaf-1 inh, UBC13 polyUb, SENP7 inh, SENP8 block-2, SENP6 inh)
Nc1nc2ccccc2n1C(=O)c1ccccc1	SENP7 inh 96, SENP8 block-2 86, SENP6 inh 96 | SENP8 confirm 70 | SENP6 conf 93 | SENP7 conf 100 | Casp3 SENP sel 96 | Luc interf inactive

Screening data: PubChem BioAssay, Sanford-Burnham Center for Chemical Genomics
